{
  "source": "ChEMBL document CHEMBL1129996",
  "about": "“1-Aryl-3,5-dihydro-4H-2,3-benzodiazepin-4-ones: novel AMPA receptor antagonists” (J Med Chem, 1997)",
  "key": {"Mus musculus [1]": {"system": "Mus musculus", "assay": "Anticonvulsant activity against tonic phase of the audiogenic seizures in DBA / 2 mice 30 min after ip administration at a dose range 10-66 uM/kg", "assay_type": "functional", "conditions": "0.5 h", "procedure,_shortened": "(§1)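 Groups of 10 DBA/2 mice of either sex; drug ip (0.1 mL/10 g) as fresh solution in 50% DMSO/50% saline, 30 min before auditory stimulation (12-16 kHz, 109 dB, 60 s or until tonic extension) under perspex dome after 60 s habituation. Latency and incidence of wild running, clonic and tonic phases scored; ED50 (95% confidence limits) by Litchfield-Wilcoxon.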"}, "Mus musculus [2]": {"species": "Mus musculus", "assay": "Audiogenic seizures after concomitant treatment with Flumazenil (8.24 uM) in DBA / 2 mice clonic phase", "assay_type": "functional"}, "Mus musculus [3]": {"system": "Mus musculus", "assay": "Anticonvulsant activity against clonic phase of the audiogenic seizures in DBA / 2 mice 30 min after ip administration at a dose range 10-66 uM/kg", "assay_type": "functional", "conditions": "0.5 h", "procedure,_shortened": "as §1"}, "Mus musculus [4]": {"species": "Mus musculus", "assay": "Audiogenic seizures after concomitant treatment with Flumazenil (8.24 uM) in DBA / 2 mice tonic phase", "assay_type": "functional"}, "Mus musculus [5]": {"species": "Mus musculus", "assay": "Audiogenic seizures after concomitant treatment with Flumazenil (24.72 uM) in DBA / 2 mice tonic phase", "assay_type": "functional"}, "[6]": {"assay": "Relative lipophilicity of compound", "assay_type": "physicochemical", "conditions": "reversed-phase TLC, acetone/water 2:1", "procedure,_shortened": "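Reversed-phase TLC type lipophilicity: plates dried 105 °C 1 h, mobile phase acetone:water 2:1, 1 µL of 3 mg/mL CHCl3 solution spotted; five runs with varied positions, mean Rf converted as Rm = log[(1/Rf) - 1].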"}, "[7]": {"assay": "Therapeutic index it is the ratio between TD50 and ED50 (from the clonic phase of the audiogenic seizures)", "conditions": "read-out: TI", "procedure,_shortened": "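Therapeutic index computed as rotarod TD50 divided by ED50 for the clonic phase of audiogenic seizures in DBA/2 mice.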"}, "Mus musculus [8]": {"system": "Mus musculus", "assay": "Anticonvulsant activity against the tonic seizures induced by icv injection of AMPA in DBA / 2 mice at a dose range of 10-66 uM/kg", "assay_type": "functional", "conditions": "central"}, "[9]": {"assay": "Motor toxicity in 50% of mice on locomotion assessed by Rotarod test following 30 min ip administration", "assay_type": "organism-based", "conditions": "mouse, in vivo", "procedure,_shortened": "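Male Swiss mice (20-26 g, 48-54 days), groups of 10, trained on rotarod (3 cm, 8 rpm); tested 30 min after ip dosing. Impairment = failure to stay on for 2 min; TD50 (95% confidence limits) by Litchfield-Wilcoxon.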"}, "Mus musculus [10]": {"species": "Mus musculus", "assay": "Audiogenic seizures after concomitant treatment with Flumazenil (24.72 uM) in DBA / 2 mice clonic phase", "assay_type": "functional"}, "Mus musculus [11]": {"system": "Mus musculus", "assay": "Anticonvulsant activity against the clonic seizures induced by icv injection of AMPA in DBA / 2 mice at a dose range of 10-66 uM/kg", "assay_type": "functional", "conditions": "central"}, "Mus musculus [12]": {"system": "Mus musculus", "assay": "Audiogenic seizures after pretreatment with Aniracetam in DBA / 2 mice tonic phase at a dose range of 10-200 uM/kg", "assay_type": "functional", "procedure,_shortened": "(§2)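 DBA/2 mice pretreated with aniracetam 50 nmol icv 60 min before auditory testing, with ip 2,3-benzodiazepine; audiogenic clonic and tonic phases scored; ED50 by Litchfield-Wilcoxon.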"}, "Mus musculus [13]": {"system": "Mus musculus", "assay": "Anticonvulsant activity against the maximal electroshock in Swiss mice after 45 minutes pretreatment at a dose range 10-100 uM/kg", "assay_type": "functional", "procedure,_shortened": "(§3)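 Swiss mice dosed ip in 50% DMSO/50% saline 45 min before ear-clip electroshock (50 mA, 20 ms pulses, 35 Hz, 400 ms). Protection = abolition of tonic hindlimb extension. Usually 4-5 doses with 8-10 mice each; ED50 (95% confidence limits) by Litchfield-Wilcoxon.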"}, "Mus musculus [14]": {"system": "Mus musculus", "assay": "Audiogenic seizures after pretreatment with Aniracetam in DBA / 2 mice clonic phase at a dose range of 10-200 uM/kg", "assay_type": "functional", "procedure,_shortened": "as §2"}, "Mus musculus [15]": {"system": "Mus musculus", "assay": "Anticonvulsant activity against the tonic seizures induced by icv injection of AMPA in DBA / 2 mice at a dose range of 10-100 uM/kg", "assay_type": "functional", "conditions": "central"}, "Mus musculus [16]": {"system": "Mus musculus", "assay": "Anticonvulsant activity against clonic phase of the audiogenic seizures in DBA / 2 mice 30 min after ip administration at a dose range 3.3-66 uM/kg", "assay_type": "functional", "conditions": "0.5 h", "procedure,_shortened": "(§4)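 Groups of 10 DBA/2 mice of either sex, dosed ip (0.1 mL/10 g) with fresh solution in 50% DMSO/50% saline; 30 min later exposed under a perspex dome (after 60 s habituation) to 12-16 kHz, 109 dB sound for 60 s or until tonic extension. Scored for latency and incidence of wild running, clonus, tonus; ED50 (95% limits) by Litchfield-Wilcoxon.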"}, "Mus musculus [17]": {"system": "Mus musculus", "assay": "Anticonvulsant activity against the clonic seizures induced by icv injection of AMPA in DBA / 2 mice at a dose range of 10-100 uM/kg", "assay_type": "functional", "conditions": "central"}, "Mus musculus [18]": {"system": "Mus musculus", "assay": "Pentylenetetrazole-induced seizures in Swiss mice after 45 min pretreatment at a dose range 10-100 uM/kg", "assay_type": "functional", "procedure,_shortened": "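Male Swiss mice (20-26 g), compound ip in 50% DMSO/50% saline 45 min before sc pentylenetetrazole at CD97 (85 mg/kg), then observed 30 min. Protection is absence of clonic spasms lasting at least 5 s. Typically 4-5 doses, 8-10 mice per dose. ED50 with 95% confidence limits by Litchfield and Wilcoxon.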"}, "Mus musculus [19]": {"system": "Mus musculus", "assay": "Anticonvulsant activity against tonic phase of the audiogenic seizures in DBA / 2 mice 30 min after ip administration at a dose range 3.3-66 uM/kg", "assay_type": "functional", "conditions": "0.5 h", "procedure,_shortened": "as §4"}, "Mus musculus [20]": {"system": "Mus musculus", "assay": "Anticonvulsant activity against tonic phase of the audiogenic seizures in DBA / 2 mice 30 min after ip administration at a dose range 3.3-100 uM/kg", "assay_type": "functional", "conditions": "0.5 h", "procedure,_shortened": "as §1"}, "Mus musculus [21]": {"system": "Mus musculus", "assay": "Anticonvulsant activity against the maximal electroshock in Swiss mice after 45 minutes pretreatment at a dose range 10-150 uM/kg", "assay_type": "functional", "procedure,_shortened": "as §3"}, "Mus musculus [22]": {"system": "Mus musculus", "assay": "Anticonvulsant activity against clonic phase of the audiogenic seizures in DBA / 2 mice 30 min after ip administration at a dose range 3.3-100 uM/kg", "assay_type": "functional", "conditions": "0.5 h", "procedure,_shortened": "as §1"}, "Mus musculus [23]": {"system": "Mus musculus", "assay": "Pentylenetetrazole-induced seizures in Swiss mice after 45 min pretreatment at a dose range 10-150 uM/kg", "assay_type": "functional"}},
  "note": "Several values for one entry are separate records, joined by “and”; a condition that tells them apart may be missing. Equal entries are not always repeated.",
  "data": [
    {"smiles": "COc1cc2c(cc1OC)C(c1cccc(N)c1)=NNC(=O)C2", "values": [
      {"measurement": "ED50", "setting": "Mus musculus [1]", "value": "18.3 µmol/kg and 5.69 mg/kg"},
      {"measurement": "ED50", "setting": "Mus musculus [2]", "value": 21, "unit": "µmol/kg"},
      {"measurement": "ED50", "setting": "Mus musculus [3]", "value": "19.3 µmol/kg and 6 mg/kg"},
      {"measurement": "ED50", "setting": "Mus musculus [4]", "value": 18.2, "unit": "µmol/kg"},
      {"measurement": "ED50", "setting": "Mus musculus [5]", "value": 17.5, "unit": "µmol/kg"},
      {"measurement": "Rm", "setting": "[6]", "value": -0.525},
      {"measurement": "therapeutic index (TD50/ED50)", "setting": "[7]", "value": 2.7},
      {"measurement": "ED50", "setting": "Mus musculus [8]", "value": 27.8, "unit": "µmol/kg"},
      {"measurement": "TD50 at 0.5 h", "setting": "[9]", "value": 51.5, "unit": "µmol/kg"},
      {"measurement": "ED50", "setting": "Mus musculus [10]", "value": 29.2, "unit": "µmol/kg"},
      {"measurement": "ED50", "setting": "Mus musculus [11]", "value": 30.9, "unit": "µmol/kg"}
    ]},
    {"smiles": "CC1=NN=C(c2ccc(N)cc2)c2cc3c(cc2C1)OCO3", "note": "[GYKI-52466]", "values": [
      {"measurement": "ED50", "setting": "Mus musculus [12]", "value": 100, "unit": "µmol/kg"},
      {"measurement": "ED50", "setting": "Mus musculus [2]", "value": 37.8, "unit": "µmol/kg"},
      {"measurement": "ED50", "setting": "Mus musculus [13]", "value": 35.7, "unit": "µmol/kg"},
      {"measurement": "ED50", "setting": "Mus musculus [14]", "value": 134, "unit": "µmol/kg"},
      {"measurement": "ED50", "setting": "Mus musculus [4]", "value": 26.7, "unit": "µmol/kg"},
      {"measurement": "ED50", "setting": "Mus musculus [5]", "value": 29.7, "unit": "µmol/kg"},
      {"measurement": "ED50", "setting": "Mus musculus [15]", "value": 40.5, "unit": "µmol/kg"},
      {"measurement": "ED50", "setting": "Mus musculus [16]", "value": "35.8 µmol/kg and 10.5 mg/kg"},
      {"measurement": "ED50", "setting": "Mus musculus [17]", "value": 57.5, "unit": "µmol/kg"},
      {"measurement": "Rm", "setting": "[6]", "value": -0.298},
      {"measurement": "TD50 at 0.5 h", "setting": "[9]", "value": 76.1, "unit": "µmol/kg"},
      {"measurement": "ED50", "setting": "Mus musculus [18]", "value": 68.3, "unit": "µmol/kg"},
      {"measurement": "ED50", "setting": "Mus musculus [10]", "value": 39.5, "unit": "µmol/kg"},
      {"measurement": "ED50", "setting": "Mus musculus [19]", "value": "25.3 µmol/kg and 7.41 mg/kg"}
    ]},
    {"smiles": "COc1cc2c(cc1OC)C(c1ccc(N)cc1)=NNC(=O)C2", "values": [
      {"measurement": "ED50", "setting": "Mus musculus [12]", "value": 58.2, "unit": "µmol/kg"},
      {"measurement": "ED50", "setting": "Mus musculus [20]", "value": "12.6 µmol/kg and 3.92 mg/kg"},
      {"measurement": "ED50", "setting": "Mus musculus [2]", "value": 14.1, "unit": "µmol/kg"},
      {"measurement": "ED50", "setting": "Mus musculus [14]", "value": 65.2, "unit": "µmol/kg"},
      {"measurement": "ED50", "setting": "Mus musculus [4]", "value": 12, "unit": "µmol/kg"},
      {"measurement": "ED50", "setting": "Mus musculus [5]", "value": 10.2, "unit": "µmol/kg"},
      {"measurement": "ED50", "setting": "Mus musculus [15]", "value": 25, "unit": "µmol/kg"},
      {"measurement": "ED50", "setting": "Mus musculus [21]", "value": 15.9, "unit": "µmol/kg"},
      {"measurement": "ED50", "setting": "Mus musculus [17]", "value": 32.1, "unit": "µmol/kg"},
      {"measurement": "Rm", "setting": "[6]", "value": -0.602},
      {"measurement": "therapeutic index (TD50/ED50)", "setting": "[7]", "value": 3.8},
      {"measurement": "ED50", "setting": "Mus musculus [22]", "value": "15 µmol/kg and 4.66 mg/kg"},
      {"measurement": "TD50 at 0.5 h", "setting": "[9]", "value": 56.8, "unit": "µmol/kg"},
      {"measurement": "ED50", "setting": "Mus musculus [10]", "value": 12, "unit": "µmol/kg"},
      {"measurement": "ED50", "setting": "Mus musculus [23]", "value": 22.6, "unit": "µmol/kg"}
    ]}
  ]
}
